Hits are enriched below; roughly 12% of the tested compounds scored in any of these assays.
Lmaj promast: Leishmania major promastigote growth inhibition, primary screen; 9% of 200,000 active; inhibition, % at 10 µM; Leishmania major promastigotes, resazurin fluorescence viability;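 note: promastigotes grown with compound for 44 hours at 28 °C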
CHOP inhibitor: inhibitors of CHOP promoter induction, primary screen, cell-based, unfolded protein response, luciferase reporter; inhibition, % at 10 µM; 3.8% of 220,000 active; CHO-K1 CHOP-promoter luciferase, tunicamycin-induced, 15-18 h;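 active = compounds that reduced the stress-induced luciferase reporter signal by more than about 70% of percent inhibition, limit read from the data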;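 note: 0% = tunicamycin plus vehicle and 100% = wells without tunicamycin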
Rad51 HR inh: human RAD51 strand exchange inhibitors, primary screen, biochemical, fluorescence; DNA repair protein RAD51 homolog 1 (Homo sapiens), Q06609; hRad51 DNA strand exchange, fluorescence dequenching; inhibition, % at 10 µM; 0.085% of 200,000 active; AID 1385, 2008;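 active = inhibition above 40% at the single screening dose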;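 note: 0% = DMSO control wells and 100% = blanks with heterologous ssDNA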
Target sequence (Q06609 whole entry, looked up): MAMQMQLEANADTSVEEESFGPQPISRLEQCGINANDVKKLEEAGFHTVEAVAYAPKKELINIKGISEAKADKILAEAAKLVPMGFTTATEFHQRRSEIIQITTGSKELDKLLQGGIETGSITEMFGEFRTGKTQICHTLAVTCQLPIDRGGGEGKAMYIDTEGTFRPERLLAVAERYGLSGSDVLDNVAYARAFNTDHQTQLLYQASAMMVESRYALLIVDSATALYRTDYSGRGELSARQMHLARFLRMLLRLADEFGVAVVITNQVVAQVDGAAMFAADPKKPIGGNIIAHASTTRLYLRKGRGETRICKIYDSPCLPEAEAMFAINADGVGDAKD
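System: hRad51 filaments on single-stranded DNA; reagent: Fluorescein- and BHQ1-tagged 47-mer duplex; compound dosing: one concentration, 10 µM final; timing: filaments 15 min 37 °C, then compound 30 min; measured by: fluorescein emission 520 nm, excitation 485 nm; benchmarks: per-plate controls and blanks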
PKD1 kinase inh: inhibitors of human PKD1 kinase, biochemical, fluorescence polarization; PKD1 kinase fluorescence polarization assay; inhibition, % (concentration not given with the values); 0.056% of 200,000 active
Arbovirus anti: antivirals against arbovirus infection, primary screen, cell-based, full library, 10K replicate subset; arbovirus infection cell-based antiviral screen; inhibition, % at 10 µM; 0.37% of 200,000 active; in the data active = inhibition above about 30%
Wee1 degr inh: Wee1 degradation inhibitors, primary screen, cell-based, HeLa, Wee1K328M-luciferase, luminescence; Wee1-like protein kinase (Homo sapiens), P30291; HeLa Luc-Wee1K328M stability; 100% = proteasome inhibitor MG132 effect; reporter increase, % at 5 µM; 1.2% of 220,000 active; AID 1321, 2008;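 active = activation above the mean of all tested compounds plus 3 SD, set per screening run, cut at about 8.8% in these data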;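 note: cells exposed to compound for 20 h before luminescence read; 0% = DMSO alone and 100% = MG132 at 30 µM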
Starred values were filed as active, the others as inactive; . = no result given; ! = a repeat was not active. Cut-off read from the data, not from the text of the source, unless noted: active = inhibition above about 50%; inactive = the rest.

SMILES	Lmaj promast	CHOP inhibitor	Rad51 HR inh	PKD1 kinase inh	Arbovirus anti	Wee1 degr inh
CC(C)(C)C(=O)Nc1sc2c(c1-c1nc3ccccc3[nH]1)CCCC2	38	83*	-3	-9	-5	-2
Cc1ccccc1NC(=S)N(Cc1cccnc1)Cc1ccccc1Cl	92*	38	2	4	16	-2
OC(CNC1CCCC1)COc1ccc(-c2ccccc2)cc1 (stereo unspecified)	98*	-7	.	-6	-20	1
CCN(CC)c1nc(-c2cccc(OC)c2O)nc2ccccc12	7	88*	7	5	-10	-2
CCOc1cc(/C=N/NC(=O)CN2CCCCC2)ccc1OCc1cccc(Cl)c1	97*	32	-4	-10	6	-3
CCC(C)C(=O)Nc1nnc(SCC(=O)NC(C)(C)C)s1 (stereo unspecified)	-5	-12	-2	-4	8	1
Cc1csc(NC(=O)c2cn3ccccc3n2)n1	13	69	3	0	-7	-3
COC(=O)C1=C(C)NC(=S)NC1c1ccc(-c2cc(Cl)ccc2Cl)o1 (stereo unspecified)	.	40	-6	.	.	0
COc1ccc(N(CCN2C(=O)c3ccccc3C2=O)C(=O)c2cccc([N+](=O)[O-])c2)cc1	-1	6	-11	-12	8	-2
N#Cc1ccc(NC(=O)COC(=O)CCc2nc3ccccc3c(=O)[nH]2)cc1	.	8	0	.	.	9.7*
Nc1c(C(=O)NCc2ccccc2)c2nc3ccccc3nc2n1-c1ccc2c(c1)OCO2	4	79*	-3	-2	-31	2
O=S(=O)(Nc1ncnc2scc(-c3ccc(F)cc3)c12)c1cc(F)ccc1F	.	19	12	.	.	5
Cc1cc(C)c(NC(=S)NCCCSC2CCCCC2)c(C)c1	57*	-12	-12	-11	-31	3
Fc1ccccc1N1CC(c2ccccc2)C(c2cccs2)=N1 (stereo unspecified)	-1	71*	8	-5	14	-2
COCCCNCCCOc1ccc(C)cc1Br	99*	23	5	-12	-11	-3
CNc1ccccc1C(C)(C)c1cc(-c2cccc([N+](=O)[O-])c2)no1	16	42	-4	5	14	7
COc1ccc(Br)cc1CNC(=O)CCc1nc(-c2ccc(C)cc2)no1	-1	76*	-10	1	9	5
O=C(COc1ccc(Cl)cc1Cl)Nc1ccc(CN2CCCCC2)cc1	7	17	-3	-9	8	1
CSc1nc(Cl)cc(Nc2ccc(O)cc2)n1	2	20	9	-4	-25	0
Nc1c(C(=O)NCCN2CCOCC2)c2nc3ccccc3nc2n1CCc1ccccc1	70*	36	6	-14	-25	-3
NS(=O)(=O)c1ccc(Nc2nc(-c3ccc(O)cc3O)cs2)cc1	63*	18	.	6	3	-1
c1ccc2[nH]c(NC3=NCCC3)nc2c1	30	-13	1	8	-4	0
COc1ccc(CCNC(=O)C(=O)NCc2ccc(Cl)cc2)cc1OC	0	12	5	-1	-1	-1
CCn1nnc(NC(=S)NC(=O)c2ccc(-c3cccc(Cl)c3)o2)n1	.	-11	.	.	.	0
CCOC(=O)c1ccc(N/C=C/C(=O)C(C)(C)C)cc1	-1	8	-20	-16	-11	0
O=c1oc(-c2cc3ccccc3o2)nc2sc3c(c12)CCCC3	7	-10	-6	1	78*	0
